# T cell modulator – modulators of CD8 T cell-vesicle binding, primary screen, mouse 2C CD8+ T cells, flow cytometry | 2C CD8+ T cell-vesicle binding; stronger effect = lower value | AID 2052, 2009 | response (vesicle binding), % at 7 µM | 330,000 compounds, 0.068% hits;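 active means response, share of CD8 T cells binding vesicles, and their 90th percentile fluorescence all below set limits, cut at about 80% in these data, passing the limit was not always enough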;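 further: values below 100% mean blocked vesicle binding to the CD8+ T cells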
#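 Incubation: binding step 1.5 h, 37 °C, antibody labelling 20 min, ice; system: murine 2C transgenic CD8+ T lymphocytes; technique: cytometric PE anti-B7-1 and Alexa647 anti-CD8 signals after 1% paraformaldehyde fixation; also added: QL9-charged Drosophila Ld/ICAM-1/B7-1 vesicles; control set: naked versus QL9-loaded vesicles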
# ALR H2O2 inh – inhibitors of human ALR sulfhydryl oxidase, primary screen, biochemical, H2O2 detection, HRP-luminol luminescence, single point. FAD-linked sulfhydryl oxidase ALR (Homo sapiens), P55789. purified ALR, DTT oxidation. inhibition, % (test concentration not listed). 290,000 compounds, 3.8% hits;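 active means mean replicate inhibition above about 79%, with every replicate also reaching it, limit read from the data; inconclusive means only one of the two criteria met; inactive means mean below limit and not every replicate reaching it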
# Target sequence (P55789 whole entry, looked up): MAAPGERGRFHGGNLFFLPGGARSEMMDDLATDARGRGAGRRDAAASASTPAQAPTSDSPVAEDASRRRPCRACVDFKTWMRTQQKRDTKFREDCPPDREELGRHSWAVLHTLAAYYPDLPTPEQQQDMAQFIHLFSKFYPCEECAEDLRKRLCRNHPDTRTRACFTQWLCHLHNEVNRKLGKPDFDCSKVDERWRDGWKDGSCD
# N-glyco inh – increase of ERlucT glycosylation luciferase signal, primary screen, N-linked glycosylation inhibitor project, D54 ERlucT cells, luminescence, set 2 | AID 588692, 2011 | 360,000 compounds, 0.23% hits | reporter increase, % at 12.5 µM | D54 ERlucT glycosylation luciferase reporter, 24 h; percent of 100 nM tunicamycin response;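 active means mean luciferase reporter signal, scaled so untreated is 0 and the glycosylation-blocking control 100, at or above a set limit in every replicate; inconclusive means mean reaches the limit but not every replicate does; inactive means mean below the limit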;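 further: luciferase carries N-glycosylation sites so blocking glycosylation raises the light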
# Numbers stand for hits; - = inactive; ? = inconclusive; . = no result shown; ! = a repeat was not active. The entries come from a sample that favours hits as a whole.
SMILES,T cell modulator,ALR H2O2 inh,N-glyco inh
O=C(NCc1cccnc1)C(=O)Nc1cc2c3c(c1)CC(=O)N3CCC2,-,-,-
O=C(OCC(=O)N1CCN(C(=O)c2ccco2)CC1)c1cc(-c2ccco2)nc2ccccc12,-,93,-
O=C(C(Cc1ccccc1)NS(=O)(=O)c1cccc2cccnc12)N1CCc2ccccc21 (stereo not drawn),-,88,-
COc1cc(OC)cc(-c2c(-c3ccc(C(C)=O)cc3)c3cc(-c4cccc5[nH]ccc45)ccc3n2C)c1,-,-,-
O=C(CCN1C(=O)C2C3CCC(C3)C2C1=O)OCC(=O)c1ccc(Cl)cc1 (stereo not drawn),-,-,-
O=c1[nH][nH]c2cc(=O)n(-c3cccc(C(F)(F)F)c3)nc12,-,-,-
COc1nc(NCCc2ccc(OC)c(OC)c2)nc(OC)n1,-,-,-
O=C(Nc1ccccn1)C1CCN(c2ncnc3c2nc2n3CCCCC2)CC1,-,-,-
c1ccc(C2=Nc3cccnc3C(c3ccccc3)=NN2)cc1,-,-,-
COc1ccc(N2CCN(C(c3cccs3)C(C)NS(=O)(=O)c3ccccc3)CC2)cc1 (stereo not drawn),-,-,-
Cc1nn(CCc2n[nH]c(=S)n2-c2ccc(F)c(Cl)c2)c(C)c1[N+](=O)[O-],-,92,-
CC(C)Sc1nc2ccc(N3C(=O)C4CCCCC4C3=O)cc2s1 (stereo not drawn),-,-,-
CNC(=S)N(CCc1c(C)[nH]c2ccc(F)cc12)Cc1cccnc1,-,97,-
COc1ccc(N2C(=O)[C@@H]3[C@H](C2=O)[C@H]2c4ccccc4C=CN2[C@@H]3C(C)=O)cc1,-,-,-
COc1ccc(N/N=C(/C#N)S(=O)(=O)c2nsc(C)c2C#N)cc1,-,98,-
Cc1ccccc1Nc1nc(N)nc(COC(=O)c2ccc(S(=O)(=O)N(C)C)cc2)n1,-,-,-
Cc1ccc2nc(Cc3ccc(N)cc3)[nH]c2c1,-,.,-
CC1(C)OC(=O)C(=NNc2ccc(O)cc2)C(=O)O1,-,99,-
N#CCC(=O)Nc1ccc(C(=O)OCC(=O)N2CCN(C(=O)c3ccco3)CC2)cc1,-,100,-
CC(NC(=O)C1CCCN(S(=O)(=O)c2cnc[nH]2)C1)c1ccccc1 (stereo not drawn),-,-,-
CC(=O)N1CCc2cc(S(=O)(=O)NCC(=O)NCc3ccc(F)cc3)ccc21,-,-,-
O=C(/C=C/c1cccs1)N1CCN(c2ccc(O)cc2)CC1,-,99.1,-
Cc1ccc(C(=O)n2nnc3ccccc32)cc1,-,-,.
Cc1cccc(S(=O)(=O)N(C)C[C@@H]2OCc3cn(nn3)CCCC(=O)N([C@H](C)CO)C[C@H]2C)c1,.,.,-
CSc1nnc(C)c(=O)n1COC(=O)c1ccc(S(=O)(=O)N2CCOCC2)cc1,-,-,-
SMILES,T cell modulator,ALR H2O2 inh,N-glyco inh
Cc1occc1C(=O)NNC1=CC(=O)CC(C)(C)C1,-,89,-
CC(C)(O)[C@@H]1CC[C@@](C)(C2CC[C@]3(C)C2[C@H](O)CC2[C@@]4(C)CC[C@H](O)C(C)(C)C4[C@@H](O[C@H]4O[C@@H](CO)[C@H](O)[C@@H](O)[C@@H]4O[C@@H]4O[C@H](CO)[C@@H](O)[C@H](O)[C@H]4O)C[C@]23C)O1 (stereo in doubt),-,-,-
CCn1c(SCC(=O)c2ccccc2)nnc1-c1ccoc1C,-,84.1,-
Cc1ccc(S(=O)(=O)N2[C@@H](c3cccc(Cl)c3)C(C(=O)O)=CC[C@H]2c2ccc3c(c2)OCO3)cc1,-,-,-
CC1Cc2ccccc2N1C(=O)Cn1cnc2ccccc21 (stereo not drawn),-,-,-
Cn1c(SC2C(=O)CC(C)(C)CC2=O)nnc1-c1ccco1,-,-,-
COc1ccc(OC)c(NS(=O)(=O)c2cc3c4c(c2)CCN4C(=O)CC3)c1,.,.,-
CC1(C)CC(=O)C2=C(C1)Nc1ccccc1NC2c1ccccn1 (stereo not drawn),-,83,-
COc1ccc(S(=O)(=O)N2CCOCC2)cc1NC(=O)Cc1coc2cc(C)c(C)cc12,-,-,-
COc1ccc(N/C=C/C(=O)c2ccc(OC)c(OC)c2)cc1,-,-,-
Cc1c(Cl)cccc1Nc1ncccc1C(=O)OCC(O)CO (stereo not drawn),-,.,.
COc1cc(C(=O)NCC(=O)NNC(=O)C2COc3ccccc3O2)cc(OC)c1OC (stereo not drawn),-,-,-
COc1ccc2nc(SCC(=O)Nc3ccc4[nH]c(=O)[nH]c4c3)[nH]c2c1,-,-,-
O=C(CSC1=NC2(CCCCC2)N=C1c1ccccc1)Nc1ccc2c(c1)OCCO2,-,98.2,-
Fc1ccc(N2CCN(Cc3ccccn3)CC2)cc1,-,97,-
CC1CC(C)CN(S(=O)(=O)c2ccc3c(c2)CC(=O)N3)C1 (stereo not drawn),-,-,-
C/C(=N/NC(=O)c1cccc(Br)c1)C1CC2CCC1C2 (stereo not drawn),-,-,-
C=CCOc1c(CNc2ccc3[nH]c(=O)[nH]c3c2)cccc1OC,-,99,-
CCCn1nc(NS(=O)(=O)c2cccc3nonc23)c2cc3cccc(C)c3nc21,-,97,-
Cc1ccc(C)c(S(=O)(=O)Nc2ccc(O)c(C(=O)O)c2)c1,-,-,-
Cc1nc(SCC(=O)Nc2ccccc2Cl)oc1C,-,99,-
COc1cccc(NS(=O)(=O)NC(=O)c2c(C)[nH]c3ccccc23)c1,-,-,-
CCOC(=O)c1c(-c2ncc(C(F)(F)F)cc2Cl)noc1C,-,-,-
N#C/C(=C\c1ccccc1C(=O)O)c1nc2ccccc2[nH]1,-,.,-
O=S(=O)(NC1CCCC1)c1ccc(F)cc1F,.,.,-
SMILES,T cell modulator,ALR H2O2 inh,N-glyco inh
CSc1nc2ccc(S(=O)(=O)Nc3c(C)n(C)n(-c4ccccc4)c3=O)cc2s1,-,99,-
COc1cccc(C(=S)N2CCOCC2)c1OS(=O)(=O)c1ccc(Cl)cc1,-,-,-
O=C(O)CCn1c2ccccc2c2nc3ccccc3nc21,-,.,-
N#Cc1c2n(c3c(=O)[nH]cnc13)CCCC2,-,-,-
CCN1C(C)=C(C)S/C1=C1\SC(=S)N(C2CCCCC2)C1=O,-,.,-
O=C(Cn1nnc(-c2ccccc2)n1)OCc1csc(-c2ccccc2)n1,-,98.8,-
NC(=O)C1CN(C(=O)c2nn(Cc3ccccc3)c(=O)c3ccccc23)c2ccccc2O1 (stereo not drawn),.,.,-
COc1cc(NS(=O)(=O)c2ccc(NC(=O)NC3CCCCC3)cc2)nc(OC)n1,-,98,-
CN1CCC(NC(=O)c2cccc(Oc3ccccc3)c2)CC1,-,-,-
COc1cc(C2C(C(=O)OC(C)C)=C(C)Nc3[nH]c(=O)[nH]c(=O)c32)ccc1O (stereo not drawn),-,79,-
COc1ccc(C(=O)C2CCCN(C(=O)c3cc(C4CC4)[nH]n3)C2)c(C)c1 (stereo not drawn),-,-,-
O=S(=O)(O)Sc1ccccc1,.,.,-
O=C(c1ccc(=O)[nH]n1)N1CCc2ccccc2C1,-,.,-
Cc1ccc(C(=O)O)cc1NC(=S)NC(=O)c1ccc(-c2ccccc2)cc1,-,98,-
Cc1sc2nc(CN3CCOCC3)nc(Cl)c2c1C,-,-,-
COC(=O)[C@@H](NS(=O)(=O)c1cc(Br)ccc1Br)C(C)C,.,.,-
CC(C)Nc1nc(-c2ccccc2)nc(-n2ccnc2)n1,-,-,-
